# From ChEMBL document CHEMBL1140227, “Histone deacetylase inhibitors through click chemistry” (J Med Chem, 2008)
# Legend:
# SK-MEL-2 = experiment: Growth inhibition of human SK-MEL-2 cells at 10 uM relative to control; assay type: functional; details: values are per cent of control
# Method in brief: (§1)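 Single-dose preliminary screen in the NCI human cancer cell line panel, run by the NIH. Percent inhibition of cell line growth was calculated by comparison with untreated samples.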
# SK-MEL-28 = experiment: Growth inhibition of human SK-MEL-28 cells at 10 uM relative to control; assay type: functional; details: values are per cent of control; method in brief: as §1
# SK-MEL-5 = experiment: Growth inhibition of human SK-MEL-5 cells at 10 uM relative to control; assay type: functional; details: values are per cent of control; method in brief: as §1
# UACC-257 = experiment: Growth inhibition of human UACC257 cells at 10 uM relative to control; assay type: functional; details: values are per cent of control
# Method in brief: (§2)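 Single-dose NCI human tumour cell line screen, run by the NIH. Percent inhibition of cell line growth was calculated by comparison with untreated samples.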
# UACC-62 = experiment: Growth inhibition of human UACC62 cells at 10 uM relative to control; assay type: functional; details: values are per cent of control; method in brief: as §2
# DU-145 = experiment: Growth inhibition of human DU145 cells at 10 uM relative to control; assay type: functional; details: values are per cent of control; method in brief: as §1
# PC-3 = experiment: Growth inhibition of human PC3 cells at 10 uM relative to control; assay type: functional; details: values are per cent of control; method in brief: as §1
# SF-268 = experiment: Growth inhibition of human SF268 cells at 10 uM relative to control; assay type: functional; details: values are per cent of control; method in brief: as §1
# SF-295 = experiment: Growth inhibition of human SF295 cells at 10 uM relative to control; assay type: functional; details: values are per cent of control; method in brief: as §1
# SF-539 = experiment: Growth inhibition of human SF539 cells at 10 uM relative to control; assay type: functional; details: values are per cent of control; method in brief: as §1
# SNB-19 = experiment: Growth inhibition of human SNB19 cells at 10 uM relative to control; assay type: functional; details: values are per cent of control; method in brief: as §1
# SNB-75 = experiment: Growth inhibition of human SNB75 cells at 10 uM relative to control; assay type: functional; details: values are per cent of control; method in brief: as §2
# U-251 = experiment: Growth inhibition of human U251 cells at 10 uM relative to control; assay type: functional; details: values are per cent of control; method in brief: as §2
# cells [1] = assay type: functional; details: Homo sapiens, Cancer cell lines
# cells [2] = assay type: functional; details: Homo sapiens, Cancer cell lines; remark: listed apart in the source
# Leukemia cell = experiment: cells; assay type: functional; details: Homo sapiens
# cells [3] = assay type: functional; details: Homo sapiens, Cancer cell lines; remark: listed apart in the source
# Melanoma cell = experiment: cells; assay type: functional; details: Homo sapiens
# cells [4] = assay type: functional; details: Homo sapiens, Cancer cell lines; remark: listed apart in the source
# RXF 393 = experiment: Growth inhibition of human […] cells; assay type: functional
# TK-10 = experiment: Growth inhibition of human TK10 cells; assay type: functional
# Method in brief: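 NCI five-dose screen, run by the NIH. Each drug was tested at five concentrations alongside a control, using two microtiter plates per cell line. SAHA was included as the standard.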
# cells [5] = assay type: functional; details: Homo sapiens, Cancer cell lines; remark: listed apart in the source
# Histone deacetylase 1 = Histone deacetylase 1 (Homo sapiens, UniProt Q13547); experiment: Inhibition of human HDAC1
# A549 = experiment: Growth inhibition of human A549 cells at 10 uM relative to control; assay type: functional; details: values are per cent of control; method in brief: as §1
# EKVX = experiment: Growth inhibition of human EKVX cells at 10 uM relative to control; assay type: functional; details: values are per cent of control; method in brief: as §1
# HOP-62 = experiment: Growth inhibition of human HOP62 cells at 10 uM relative to control; assay type: functional; details: values are per cent of control; method in brief: as §1
# HOP-92 = experiment: Growth inhibition of human HOP92 cells at 10 uM relative to control; assay type: functional; details: values are per cent of control; method in brief: as §1
# NCI-H226 = experiment: Growth inhibition of human NCI-H226 cells at 10 uM relative to control; assay type: functional; details: values are per cent of control; method in brief: as §1
# NCI-H23 = experiment: Growth inhibition of human NCI-H23 cells at 10 uM relative to control; assay type: functional; details: values are per cent of control; method in brief: as §1
# NCI-H322M = experiment: Growth inhibition of human NCI-H322M cells at 10 uM relative to control; assay type: functional; details: values are per cent of control; method in brief: as §1
# NCI-H460 = experiment: Growth inhibition of human NCI-H460 cells at 10 uM relative to control; assay type: functional; details: values are per cent of control; method in brief: as §1
# NCI-H522 = experiment: Growth inhibition of human NCI-H522 cells at 10 uM relative to control; assay type: functional; details: values are per cent of control; method in brief: as §1
# COLO 205 = experiment: Growth inhibition of human COLO205 cells at 10 uM relative to control; assay type: functional; details: values are per cent of control; method in brief: as §1
# HCC 2998 = experiment: Growth inhibition of human HCC2998 cells at 10 uM relative to control; assay type: functional; details: values are per cent of control; method in brief: as §1
# Chain of Histone deacetylase 1 (Q13547 whole entry): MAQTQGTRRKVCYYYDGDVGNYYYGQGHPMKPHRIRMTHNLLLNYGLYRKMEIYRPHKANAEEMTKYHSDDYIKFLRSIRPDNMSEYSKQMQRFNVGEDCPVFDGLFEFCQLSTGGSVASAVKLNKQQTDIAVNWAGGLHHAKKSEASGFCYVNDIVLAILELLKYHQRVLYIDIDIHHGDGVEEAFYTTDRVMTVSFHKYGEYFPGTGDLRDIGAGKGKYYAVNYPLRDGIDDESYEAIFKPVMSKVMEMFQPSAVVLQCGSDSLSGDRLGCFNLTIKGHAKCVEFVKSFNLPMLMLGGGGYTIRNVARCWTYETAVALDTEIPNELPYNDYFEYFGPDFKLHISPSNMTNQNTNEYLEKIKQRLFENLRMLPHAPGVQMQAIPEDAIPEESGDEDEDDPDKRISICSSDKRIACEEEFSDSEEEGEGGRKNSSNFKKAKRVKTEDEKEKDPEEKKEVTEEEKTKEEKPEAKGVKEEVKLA
smiles,measurement,setting,value
O=C(/C=C/c1cn(C/C=C/c2ccccc2)nn1)NO,"growth, % of control at 10 µM",SK-MEL-2,-51.7%
same,"growth, % of control at 10 µM",SK-MEL-28,-15%
same,"growth, % of control at 10 µM",SK-MEL-5,-79%
same,"growth, % of control at 10 µM",UACC-257,-32.1%
same,"growth, % of control at 10 µM",UACC-62,-71.2%
same,"growth, % of control at 10 µM",DU-145,-28.7%
same,"growth, % of control at 10 µM",PC-3,11%
same,"growth, % of control at 10 µM",SF-268,-0.08%
same,"growth, % of control at 10 µM",SF-295,-55.5%
same,"growth, % of control at 10 µM",SF-539,5.16%
same,"growth, % of control at 10 µM",SNB-19,-12.4%
same,"growth, % of control at 10 µM",SNB-75,16.7%
same,"growth, % of control at 10 µM",U-251,-89.9%
same,growth percent at 10 µM,cells [1],8%
same,inhibition at 10 µM,cells [2],1%
same,inhibition at 10 µM,Leukemia cell,-6%
same,growth percent at 10 µM,cells [3],-20%
same,inhibition at 10 µM,Melanoma cell,-43%
same,inhibition at 10 µM,cells [4],-18%
same,GI50,RXF 393,< 10 nM
same,GI50,TK-10,495 nM
same,inhibition at 10 µM,cells [5],1%
same,IC50,Histone deacetylase 1,104 nM
same,"growth, % of control at 10 µM",A549,-8.94%
same,"growth, % of control at 10 µM",EKVX,23.7%
same,"growth, % of control at 10 µM",HOP-62,-31.7%
same,"growth, % of control at 10 µM",HOP-92,-42%
same,"growth, % of control at 10 µM",NCI-H226,23.7%
same,"growth, % of control at 10 µM",NCI-H23,21.4%
same,"growth, % of control at 10 µM",NCI-H322M,9.59%
same,"growth, % of control at 10 µM",NCI-H460,7.36%
same,"growth, % of control at 10 µM",NCI-H522,8.32%
same,"growth, % of control at 10 µM",COLO 205,-75.7%
same,"growth, % of control at 10 µM",HCC 2998,-1.33%
